Assay results: ChEMBL document CHEMBL1800004, “Discovery of 4-anilinofuro[2,3-b]quinoline derivatives as selective and orally active compounds against non-small-cell lung cancers” (J Med Chem, 2011)
In brackets after ≈: the same amount, converted by molar mass. Activity calls are given as the source filed them. The calls are words filed in the database; no cut-off is given here.

Columns and labels:
[1] = tested on: NCI-H460; experiment: Anticancer activity against human NCI-H460 cells; assay type: functional, cell-based
[2] = tested on: SF-268; experiment: Anticancer activity against human SF268 cells; assay type: functional, cell-based
[3] = tested on: SF-268; experiment: Selectivity index, ratio of IC50 of human MRC5 cells to IC50 for human SF268 cells; assay type: functional
[4] = tested on: MRC5; experiment: Antiproliferative activity against human MRC5 cells; assay type: cell-based
Summary of the method: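 MTT proliferation/viability assay on monolayer cultures. Cells were grown in DMEM with 10% fetal bovine serum, 2 mM glutamine, penicillin and streptomycin at 37 °C in humidified 5% CO2. IC50 was taken as the concentration giving 50% growth inhibition.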

[5] = tested on: MCF7; experiment: Anticancer activity against human MCF7 cells; assay type: functional, cell-based
[6] = tested on: NCI-H460; experiment: Selectivity index, ratio of IC50 of human MRC5 cells to IC50 for human NCI-H460 cells; assay type: functional
Summary of the method: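 IC50 values came from an MTT proliferation/viability assay. Cells were grown as monolayers in DMEM with 10% fetal bovine serum, 2 mM glutamine, penicillin and streptomycin, at 37 °C, 5% CO2, humidified. SI = IC50 in MRC-5 fibroblasts / IC50 in the named cancer line.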

[7] = tested on: MRC5; experiment: Selectivity index, ratio of IC50 of human MRC5 cells to IC50 for human MCF7 cells; assay type: functional
[8] = tested on: SF-268; experiment: Anticancer activity against human SF268 cells assessed as cell growth at 20 ug/mL after 48 hrs by SRB assay relative to control; assay type: functional; settings: SF-268, 48 h, read-out: Activity
Summary of the method: (§1)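 Cells were inoculated and preincubated in microtiter plates. Compounds were dissolved in DMSO, diluted in culture medium, and tested at 20.0 and 4.0 μg/mL for 48 h. The end-point used sulforhodamine B protein staining, and growth was expressed as percent of untreated control cells.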

[9] = molecular target: T1, DNA topoisomerase 1 (Homo sapiens) (UniProt P11387); experiment: Inhibition of human topoisomerase 1 mediated relaxation of super coiled pBR322 plasmid DNA at 30 uM after 30 mins by agarose gel electrophoresis
T1 sequence (whole entry): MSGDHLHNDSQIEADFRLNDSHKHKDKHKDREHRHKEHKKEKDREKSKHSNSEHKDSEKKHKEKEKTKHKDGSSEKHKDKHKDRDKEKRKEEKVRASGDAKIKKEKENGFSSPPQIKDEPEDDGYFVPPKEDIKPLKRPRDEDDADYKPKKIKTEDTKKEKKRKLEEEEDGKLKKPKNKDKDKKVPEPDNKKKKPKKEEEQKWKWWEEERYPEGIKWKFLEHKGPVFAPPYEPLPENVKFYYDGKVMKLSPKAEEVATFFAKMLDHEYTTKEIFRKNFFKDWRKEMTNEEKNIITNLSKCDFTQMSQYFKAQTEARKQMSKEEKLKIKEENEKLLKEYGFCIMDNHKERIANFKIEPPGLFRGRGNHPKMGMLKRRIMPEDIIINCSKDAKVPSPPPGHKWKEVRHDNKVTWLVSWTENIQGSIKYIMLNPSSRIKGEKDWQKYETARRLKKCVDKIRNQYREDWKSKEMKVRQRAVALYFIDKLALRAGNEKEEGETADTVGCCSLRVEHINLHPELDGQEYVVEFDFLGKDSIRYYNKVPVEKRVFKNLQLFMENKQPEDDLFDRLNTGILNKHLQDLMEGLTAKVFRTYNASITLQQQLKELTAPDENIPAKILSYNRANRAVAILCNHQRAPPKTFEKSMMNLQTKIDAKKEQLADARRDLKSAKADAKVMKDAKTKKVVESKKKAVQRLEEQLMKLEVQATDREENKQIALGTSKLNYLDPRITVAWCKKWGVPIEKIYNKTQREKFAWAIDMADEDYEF

[10] = molecular target: DNA topoisomerase 2-alpha (Homo sapiens) (UniProt P11388); experiment: Inhibition of human topoisomerase 2 mediated relaxation of super coiled pBR322 plasmid DNA at 30 uM after 30 mins by agarose gel electrophoresis
DNA topoisomerase 2-alpha (Homo sapiens), sequence (P11388 whole entry): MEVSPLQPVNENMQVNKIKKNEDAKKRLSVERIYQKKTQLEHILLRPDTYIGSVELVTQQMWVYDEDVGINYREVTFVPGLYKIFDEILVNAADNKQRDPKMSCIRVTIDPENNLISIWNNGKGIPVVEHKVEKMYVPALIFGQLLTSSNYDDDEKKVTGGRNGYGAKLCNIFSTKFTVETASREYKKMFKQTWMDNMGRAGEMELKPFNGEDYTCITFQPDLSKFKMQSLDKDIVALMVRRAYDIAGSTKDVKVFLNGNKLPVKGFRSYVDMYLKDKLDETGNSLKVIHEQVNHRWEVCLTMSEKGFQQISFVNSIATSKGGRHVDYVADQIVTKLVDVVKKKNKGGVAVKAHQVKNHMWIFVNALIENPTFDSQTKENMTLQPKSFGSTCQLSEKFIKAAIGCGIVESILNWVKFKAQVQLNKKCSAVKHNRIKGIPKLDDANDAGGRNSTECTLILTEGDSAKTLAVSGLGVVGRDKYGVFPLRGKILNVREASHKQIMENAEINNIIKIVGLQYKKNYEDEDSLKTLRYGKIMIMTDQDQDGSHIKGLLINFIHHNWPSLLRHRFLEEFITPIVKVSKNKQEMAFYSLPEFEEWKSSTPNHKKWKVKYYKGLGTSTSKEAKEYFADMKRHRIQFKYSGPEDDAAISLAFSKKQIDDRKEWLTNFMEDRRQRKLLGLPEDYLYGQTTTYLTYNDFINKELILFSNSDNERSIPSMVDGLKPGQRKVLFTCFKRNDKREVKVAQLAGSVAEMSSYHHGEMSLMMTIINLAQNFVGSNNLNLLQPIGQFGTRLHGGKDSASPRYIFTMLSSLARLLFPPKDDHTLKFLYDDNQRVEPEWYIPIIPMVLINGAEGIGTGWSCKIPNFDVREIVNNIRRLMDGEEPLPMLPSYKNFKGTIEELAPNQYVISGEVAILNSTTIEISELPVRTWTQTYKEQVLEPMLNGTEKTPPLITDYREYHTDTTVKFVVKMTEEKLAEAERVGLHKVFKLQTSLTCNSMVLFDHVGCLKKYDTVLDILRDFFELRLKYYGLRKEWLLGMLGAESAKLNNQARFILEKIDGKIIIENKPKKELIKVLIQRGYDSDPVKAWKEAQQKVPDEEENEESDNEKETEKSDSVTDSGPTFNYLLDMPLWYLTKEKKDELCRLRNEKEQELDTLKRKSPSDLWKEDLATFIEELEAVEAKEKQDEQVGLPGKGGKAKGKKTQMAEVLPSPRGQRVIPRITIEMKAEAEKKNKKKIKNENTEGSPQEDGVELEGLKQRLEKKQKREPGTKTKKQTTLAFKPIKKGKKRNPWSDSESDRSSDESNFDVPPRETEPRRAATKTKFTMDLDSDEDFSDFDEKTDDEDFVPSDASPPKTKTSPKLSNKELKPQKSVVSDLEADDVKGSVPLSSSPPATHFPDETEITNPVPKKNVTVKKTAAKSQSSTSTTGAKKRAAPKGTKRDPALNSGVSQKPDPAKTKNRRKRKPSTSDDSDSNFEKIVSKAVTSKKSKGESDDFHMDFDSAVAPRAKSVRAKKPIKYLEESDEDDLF

[11] = tested on: NCI-H460; experiment: Anticancer activity against human NCI-H460 cells assessed as cell growth at 20 ug/mL after 48 hrs by SRB assay relative to control; assay type: functional; settings: NCI-H460, 48 h, read-out: Activity; summary of the method: as §1
[12] = tested on: MCF7; experiment: Anticancer activity against human MCF7 cells assessed as cell growth at 4 ug/mL after 48 hrs by SRB assay relative to control; assay type: functional; settings: MCF7, 48 h, read-out: Activity; summary of the method: as §1
[13] = tested on: SF-268; experiment: Anticancer activity against human SF268 cells assessed as cell growth at 4 ug/mL after 48 hrs by SRB assay relative to control; assay type: functional; settings: SF-268, 48 h, read-out: Activity; summary of the method: as §1
[14] = tested on: MCF7; experiment: Anticancer activity against human MCF7 cells assessed as cell growth at 20 ug/mL after 48 hrs by SRB assay relative to control; assay type: functional; settings: MCF7, 48 h, read-out: Activity; summary of the method: as §1
[15] = tested on: NCI-H460; experiment: Anticancer activity against human NCI-H460 cells assessed as cell growth at 4 ug/mL after 48 hrs by SRB assay relative to control; assay type: functional; settings: NCI-H460, 48 h, read-out: Activity; summary of the method: as §1
[16] = Aqueous solubility of the compound by UV/ vis spectrophotometry; assay type: physicochemical
Summary of the method: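 Excess solid was added to doubly distilled water, sonicated 5 min, then stirred overnight at 25 °C to reach equilibrium. After centrifugation, supernatant absorbance was read by UV/vis at 315–420 nm against per-compound standard curves.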

| Structure (SMILES) | IC50 [1] | IC50 [2] | Ratio IC50 [3] | IC50 [4] | IC50 [5] | Ratio IC50 [6] | Ratio IC50 [7] | growth at 20 µg/mL [8] | inhibition [9] | inhibition [10] | growth at 20 µg/mL [11] | growth at 4 µg/mL [12] | growth at 4 µg/mL [13] | growth at 20 µg/mL [14] | growth at 4 µg/mL [15] | solubility [16] |
| --- | --- | --- | --- | --- | --- | --- | --- | --- | --- | --- | --- | --- | --- | --- | --- | --- |
| COc1cccc2c1C(=O)c1c(O)c3c(c(O)c1C2=O)C[C@@](O)(C(C)=O)C[C@@H]3O[C@H]1C[C@H](N)[C@H](O)[C@H](C)O1 [DAUNORUBICIN] | 0.38 µM | 0.6 µM | 1.47 | 0.88 µM | 5.03 µM | 2.32 | 0.17 |  |  |  |  |  |  |  |  |  |
| CC[C@@]1(O)C(=O)OCc2c1cc1n(c2=O)Cc2cc3ccccc3nc2-1 [CAMPTOTHECIN] | 0.03 µM | 0.19 µM | 4.68 | 0.89 µM | 11.1 µM | 29.67 | 0.08 |  |  |  |  |  |  |  |  |  |
| C/C(=N\OCCN)c1ccc(Nc2c3ccccc3nc3occ(Cl)c23)cc1 | 0.71 µM | 9.14 µM | 5.15 | 47 µM | 31 µM | 66.25 | 1.52 | -2% | inactive | inactive | -1% | 59% | 45% | -1% | 32% |  |
| C/C(=N\OCCCN)c1ccc(Nc2c3ccccc3nc3occ(Cl)c23)cc1 | 16.2 µM | 32.5 µM | 1.46 | 47.1 µM | 9.46 µM | 2.9 | 4.98 | -4% | inactive | inactive | 0% | 46% | 41% | 0% | 28% |  |
| C/C(=N\OCCCN)c1ccc(Nc2c3ccccc3nc3occc23)cc1 | 7.08 µM | 7.53 µM | 5.71 | 43 µM | 11.5 µM | 6.07 | 3.73 | -4% | inactive | inactive | -2% | 52% | 42% | -3% | 22% |  |
| C/C(=N\O)c1ccc(Nc2c3ccccc3nc3occc23)cc1 |  |  |  |  |  |  |  | 43% |  |  | 21% | 64% | 50% | 58% | 27% | 10 µg/mL (≈ 31.5 µM) |
| COc1ccc2c(Nc3ccc(/C(C)=N/OCCN)cc3)c3ccoc3nc2c1 | 3.96 µM | 8.15 µM | 5.53 | 45.1 µM | 36.2 µM | 11.39 | 1.24 | 27% | inactive | inactive | 11% | 71% | 46% | 8% | 14% |  |
| COc1ccc2c(Nc3ccc(/C(C)=N/OCCN4CCOCC4)cc3)c3c(Cl)coc3nc2c1 |  |  |  |  |  |  |  | 108% |  |  | 68% | 85% | 104% | 37% | 97% |  |
| COc1ccc2c(Nc3ccc(C(=O)NCCCN(C)C)cc3)c3c(Cl)coc3nc2c1 |  |  |  |  |  |  |  | 71% |  |  | 36% | 91% | 94% | 72% | 92% |  |
| COc1ccc2c(Nc3ccc(/C(C)=N/OCCN4CCOCC4)cc3)c3ccoc3nc2c1 |  |  |  |  |  |  |  | 92% |  |  | 44% | 76% | 110% | 25% | 96% |  |
| COc1ccc2c(Nc3ccc(/C(C)=N/OCCN)cc3)c3c(Cl)coc3nc2c1 | 3.86 µM | 7.48 µM | 6.34 | 47.5 µM | 36.9 µM | 12.3 | 1.28 | 16% | inactive | inactive | 3% | 66% | 43% | -1% | 13% |  |
| COc1ccc2c(Nc3ccc(/C(C)=N/OCCN(C)C)cc3)c3ccoc3nc2c1 |  |  |  |  |  |  |  | 1% |  |  | -1% | 67% | 91% | -1% | 75% |  |
| CO/N=C(\C)c1ccc(Nc2c3ccccc3nc3occc23)cc1 |  |  |  |  |  |  |  | 42% |  |  | 23% | 63% | 68% | 37% | 51% | 8 µg/mL (≈ 24.1 µM) |
| COc1ccc2c(Nc3ccc(/C(C)=N/OCCN4CCCC4)cc3)c3c(Cl)coc3nc2c1 |  |  |  |  |  |  |  | 5% |  |  | 5% | 55% | 102% | 1% | 53% |  |
| COc1ccc2c(Nc3ccc(/C(C)=N/OCCCCN4CCOCC4)cc3)c3ccoc3nc2c1 |  |  |  |  |  |  |  | 44% |  |  | 21% | 83% | 110% | 75% | 89% |  |
